What was measured:
[1] = target: T1, Low molecular weight protein-tyrosine phosphatase A (Mycobacterium tuberculosis) (UniProt P9WIA1); test: Inhibition of Mycobacterium tuberculosis PTP-A using p-nitrophenyl phosphate as substrate at 25 uM measured for 10 mins by spectrofluorimetry
T1 sequence (whole entry): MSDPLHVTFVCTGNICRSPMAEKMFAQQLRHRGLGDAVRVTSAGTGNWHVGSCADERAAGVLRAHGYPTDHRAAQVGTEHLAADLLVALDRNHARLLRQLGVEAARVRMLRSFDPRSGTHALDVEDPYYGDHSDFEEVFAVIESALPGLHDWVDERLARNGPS
Method in brief: (§1)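 Single-point screen at 25 μM final compound, added from 1.0 × 10−3 M DMSO stock, with recombinant Mtb PtpA or PtpB (0.4 μg/μL final) in 20 mM imidazole pH 7.0 with 40 mM pNPP. Reaction started by adding enzyme. p-Nitrophenol release read at 410 nm every min for 10 min at 37 °C. Residual activity was taken from the absorbance difference between 6 and 2 min; two experiments, each in triplicate.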

[2] = target: T2, Phosphotyrosine-protein phosphatase PTPB (Mycobacterium tuberculosis) (UniProt P96830); test: Inhibition of Mycobacterium tuberculosis PTP-B using p-nitrophenyl phosphate as substrate at 25 uM measured for 10 mins by spectrofluorimetry; method in brief: as §1
T2 sequence (whole entry): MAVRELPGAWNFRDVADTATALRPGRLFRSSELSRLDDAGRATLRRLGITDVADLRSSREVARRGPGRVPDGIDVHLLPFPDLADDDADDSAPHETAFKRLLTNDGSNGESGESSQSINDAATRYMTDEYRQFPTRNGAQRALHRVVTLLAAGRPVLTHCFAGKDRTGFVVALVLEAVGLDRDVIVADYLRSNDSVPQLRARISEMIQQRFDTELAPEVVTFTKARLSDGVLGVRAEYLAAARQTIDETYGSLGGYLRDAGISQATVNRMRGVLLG

[3] = target: T3, Low molecular weight protein-tyrosine phosphatase A (Mycobacterium tuberculosis, UniProt P9WIA1); test: Inhibition of Mycobacterium tuberculosis PTP-A using p-nitrophenyl phosphate as substrate measured for 10 mins by spectrofluorimetry
T3 sequence (P9WIA1 whole entry): T1 sequence (whole entry)
Method in brief: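 A410 read each minute over 10 min at 37 °C. Residual activity compared with wells without inhibitor; IC50 by linear regression of % inhibition against concentration. Triplicate, two independent experiments.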

[4] = Solubility of the compound; format: physicochemical

SMILES	inhibition [1]	inhibition [2]	IC50 [3]	solubility [4]
O=C(/C=C/c1ccc(-c2cc(C(F)(F)F)ccc2Cl)o1)c1ccc2c(c1)OCO2	36%	16%	174 µM	soluble
O=C(/C=C/c1ccc(Cl)cc1)c1ccc2c(c1)OCO2	38%	0%	117 µM	soluble
O=C(/C=C/c1ccc([N+](=O)[O-])cc1)c1ccc2c(c1)OCO2	35%	10%	74 µM	soluble
O=C(/C=C/c1cccc2ccccc12)c1ccc2ccccc2c1	43%	0%	93 µM	soluble
COc1cc(/C=C/C(=O)c2ccc(-n3ccnc3)cc2)ccc1OCc1ccccc1	38%	0%	102 µM	soluble
Cc1ccc(/C=C/C(=O)c2ccc3ccccc3c2)o1	30%	0%	1020 µM	soluble
COc1cc(OC)c(/C=C/C(=O)c2ccc3ccccc3c2)c(OC)c1	49%	0%	1660 µM	soluble
COc1ccc(C(=O)/C=C/c2ccc3c(c2)OCO3)c(OC)c1	42%	0%	101 µM	soluble
O=C(/C=C/c1ccc(Br)cc1)c1ccc2c(c1)OCO2	37%	9%	66 µM	soluble
O=C(/C=C/c1ccc2ccccc2c1)c1ccc2ccccc2c1	39%	25%	93 µM	soluble
O=C(/C=C/c1ccc(Cl)cc1Cl)c1ccc2c(c1)OCO2	27%	0%	407 µM	soluble
COc1ccc(/C=C/C(=O)c2ccc3c(c2)OCO3)c(OC)c1OC	26%	9%	83 µM	soluble
O=C(/C=C/c1ccc2ccccc2c1)c1ccc(-n2ccnc2)cc1	40%	0%	100 µM	soluble
Cc1ccc(/C=C/C(=O)c2ccc3c(c2)OCO3)o1	40%	8%	169 µM	soluble
O=C(/C=C/c1cccc(C(F)(F)F)c1)c1ccc2c(c1)OCO2	41%	0%	155 µM	soluble
COc1ccc(/C=C/C(=O)c2ccc3ccccc3c2)cc1	35%	0%	93 µM	soluble
O=C(/C=C/c1ccc(Cl)c(Cl)c1)c1ccc2c(c1)OCO2	35%	0%	151 µM	soluble
COc1cccc(OC)c1/C=C/C(=O)c1ccc2ccccc2c1	40%	24%	214 µM	soluble
COc1cc(OC)c(OC)cc1/C=C/C(=O)c1ccc2c(c1)OCO2	19%	19%		soluble
CCCCOc1ccc(/C=C/C(=O)c2ccc3ccccc3c2)cc1	8%	17%		soluble
COc1cc(OC)c(C(=O)/C=C/c2ccc3c(c2)OCO3)cc1OC	8%	29%		soluble
O=C(/C=C/c1ccc(Cl)c(C(F)(F)F)c1)c1ccc2c(c1)OCO2	0%	0%		soluble
COc1cc(/C=C/C(=O)c2ccc(Br)cc2)ccc1OCc1ccccc1	63%	0%	302 µM	soluble
COc1ccc(/C=C/C(=O)c2ccc3ccccc3c2)c(OC)c1OC	0%	0%		soluble

Source: ChEMBL document CHEMBL1944567, “Synthesis, biological evaluation, and molecular modeling of chalcone derivatives as potent inhibitors of Mycobacterium tuberculosis protein tyrosine phosphatases (PtpA and PtpB)” (J Med Chem, 2012)
